# Activity calls are given as the source filed them. No cut-off for these calls is given here.
# Legend:
# Pseudomonas aeruginosa [1] = assay: Antibacterial activity against multidrug/extremely drug-resistant/colistin-susceptible Pseudomonas aeruginosa isolate 100036 after 18 hrs by microtiter dilution assay; assay type: functional; conditions: isolate 100036, 18 h
# In short: (§1)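 Broth microdilution following CLSI guidelines. An overnight culture was adjusted to 0.5 McFarland in saline, then diluted 1:50 in Mueller-Hinton broth. This inoculum was added in equal volume to 2-fold serial dilutions of agent in MHB and incubated 18 h at 37 °C. MIC was the lowest concentration with no visible growth.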
# Pseudomonas aeruginosa [2] = assay: Antibacterial activity against multidrug/extremely drug-resistant/colistin-susceptible Pseudomonas aeruginosa isolate 101885 after 18 hrs by microtiter dilution assay; assay type: functional; conditions: isolate 101885, 18 h; in short: as §1
# Pseudomonas aeruginosa [3] = assay: Synergistic antibacterial activity against Pseudomonas aeruginosa PAO1 after 18 hrs in presence of kanamycin A by checkerboard assay; assay type: functional; conditions: PAO1, 18 h
# In short: (§2)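 Checkerboard in MHB: antibiotic diluted along one axis and adjuvant along the other (10 × 7 matrix). Inoculum was a 1:50 dilution in MHB of a 0.5 McFarland saline suspension; incubated 18 h at 37 °C. Each FIC = concentration in the no-growth well divided by the MIC alone; FIC index = sum of both FICs. ≤0.5 synergy, 0.5–4 no interaction, ≥4 antagonism.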
# Pseudomonas aeruginosa [4] = assay: Potentiation of rifampicin-induced antibacterial activity against multidrug/extremely drug-resistant/colistin-resistant Pseudomonas aeruginosa isolate 101243 assessed as fold reduction in rifampicin MIC at 4 ug/ml after 18 hrs by checkerboard assay relative to control; assay type: functional
# In short: (§3)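 Checkerboard in Mueller-Hinton broth, 10 × 7 matrix, with the adjuvant held at 4 µg/mL. Inoculum from a 0.5 McFarland suspension diluted 1:50; 18 h at 37 °C. Antibiotic MIC (lowest concentration with no growth) with adjuvant is compared with the antibiotic MIC alone, giving a fold reduction.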
# Escherichia coli = assay: Antibacterial activity against Escherichia coli ATCC 25922 after 18 hrs by microtiter dilution assay; assay type: functional; conditions: ATCC 25922, 18 h; in short: as §1
# Acinetobacter baumannii [5] = assay: Synergistic antibacterial activity against multidrug-resistant Acinetobacter baumannii AB031 after 18 hrs in presence of minocycline by checkerboard assay; assay type: functional; conditions: AB031, 18 h
# In short: (§4)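 Checkerboard in MHB with a 10 × 7 matrix: antibiotic serially diluted along one axis, adjuvant along the other. Inoculum was a 1:50 dilution of a 0.5 McFarland suspension, incubated 18 h at 37 °C and read on a plate reader. Each FIC is the concentration in a no-growth well divided by the MIC alone; FIC index is their sum, with ≤0.5 taken as synergy.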
# Pseudomonas aeruginosa [6] = assay: Potentiation of rifampicin-induced antibacterial activity against multidrug/extremely drug-resistant/colistin-susceptible Pseudomonas aeruginosa isolate P259-96918 at 4 ug/ml after 18 hrs by checkerboard assay; assay type: functional
# In short: (§5)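 Checkerboard in Mueller-Hinton broth: antibiotic serially diluted along one axis and adjuvant along the other (10 × 7 matrix). Inoculum from a 0.5 McFarland saline suspension diluted 1:50 in MHB; 18 h at 37 °C, then plate read. MIC is the lowest concentration with no growth. FIC of each agent is its concentration in a no-growth well divided by its MIC alone; FIC index is the sum of both. FIC index ≤0.5 counts as synergy.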
# Pseudomonas aeruginosa [7] = assay: Potentiation of rifampicin-induced antibacterial activity against multidrug/extremely drug-resistant/colistin-resistant Pseudomonas aeruginosa isolate 91433 at 4 ug/ml after 18 hrs by checkerboard assay; assay type: functional; in short: as §5
# Acinetobacter baumannii [8] = assay: Potentiation of minocycline-induced antibacterial activity against multidrug-resistant Acinetobacter baumannii AB031 at 4 ug/ml after 18 hrs by checkerboard assay; assay type: functional; in short: as §5
# Pseudomonas aeruginosa [9] = assay: Synergistic antibacterial activity against Pseudomonas aeruginosa PAO1 after 18 hrs in presence of erythromycin by checkerboard assay; assay type: functional; conditions: PAO1, 18 h; in short: as §2
# Pseudomonas aeruginosa [10] = assay: Potentiation of rifampicin-induced antibacterial activity against multidrug/extremely drug-resistant/colistin-resistant Pseudomonas aeruginosa isolate 91433 assessed as fold reduction in rifampicin MIC at 4 ug/ml after 18 hrs by checkerboard assay relative to control; assay type: functional; in short: as §3
# Pseudomonas aeruginosa [11] = assay: Potentiation of rifampicin-induced antibacterial activity against multidrug/extremely drug-resistant/colistin-susceptible Pseudomonas aeruginosa isolate P262-101856 infected in Galleria mellonella assessed as host survival at 75 mg/kg after 24 hrs relative to control; assay type: functional; conditions: isolate P262-101856, 24 h
# In short: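 Galleria mellonella larvae (about 250 mg, used within 7 days; 15 per group) were injected with 10 µL of XDR P. aeruginosa P262 at 1.0×10^3 CFU/mL. At 2 h they received a single 10 µL injection: monotherapy at 75 mg/kg, or combinations at 12.5+12.5 to 75+75 mg/kg. PBS vehicle served as control. Survival was scored over 24 h at 37 °C.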
# Pseudomonas aeruginosa [12] = assay: Antibacterial activity against multidrug/extremely drug-resistant/colistin-resistant Pseudomonas aeruginosa isolate 91433 after 18 hrs by microtiter dilution assay; assay type: functional; conditions: isolate 91433, 18 h; in short: as §1
# Pseudomonas aeruginosa [13] = assay: Synergistic antibacterial activity against Pseudomonas aeruginosa PAO1 after 18 hrs in presence of colistin by checkerboard assay; assay type: functional; conditions: PAO1, 18 h; in short: as §2
# Pseudomonas aeruginosa [14] = assay: Bactericidal activity against Pseudomonas aeruginosa PAO1 at antibacterial MIC after 2 hrs; assay type: functional
# In short: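 Time-kill with P. aeruginosa PAO1. A 0.5 McFarland suspension was diluted 1:50 in LB broth and exposed to agent in PBS (pH 7.2) at 1/2×, 1×, 2× or 4× MIC at 37 °C for 6 h. Samples at 0, 10, 30, 60, 90, 120, 240 and 360 min were serially diluted in PBS, plated on LB agar, and colonies counted after 20 h at 37 °C.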
# Pseudomonas aeruginosa [15] = assay: Antibacterial activity against multidrug/extremely drug-resistant/colistin-susceptible Pseudomonas aeruginosa isolate P262-101856 after 18 hrs by microtiter dilution assay; assay type: functional; conditions: isolate P262-101856, 18 h; in short: as §1
# Pseudomonas aeruginosa [16] = assay: Potentiation of rifampicin-induced antibacterial activity against multidrug/extremely drug-resistant/colistin-susceptible Pseudomonas aeruginosa isolate P262-101856 infected in Galleria mellonella assessed as mortality at 12.5 to 37.5 mg/kg after 24 hrs relative to control; assay type: functional
# In short: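 Galleria mellonella larvae (~250 mg, used within 7 days), 15 per group, injected with 10 µL XDR P262 at 1.0×10^3 CFU/mL in PBS. PBS vehicle control. Survival scored over 24 h at 37 °C.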
# [17] = Ratio of cytotoxic concentration against human JIMT1 cells to synergistic concentration for Pseudomonas aeruginosa PAO1 in presence of rifampicin
# Pseudomonas aeruginosa [18] = assay: Potentiation of minocycline-induced antibacterial activity against multidrug/extremely drug-resistant/colistin-susceptible Pseudomonas aeruginosa isolate 101885 at 4 ug/ml after 18 hrs by checkerboard assay; assay type: functional; in short: as §5
# Pseudomonas aeruginosa [19] = assay: Synergistic antibacterial activity against Pseudomonas aeruginosa PAO1 after 18 hrs in presence of novobiocin by checkerboard assay; assay type: functional; conditions: PAO1, 18 h; in short: as §2
# Pseudomonas aeruginosa [20] = assay: Potentiation of ceftazidime-induced antibacterial activity against Pseudomonas aeruginosa PAO1 at 4 ug/ml after 18 hrs by checkerboard assay; assay type: functional; in short: as §5
# Pseudomonas aeruginosa [21] = assay: Potentiation of kanamycin A-induced antibacterial activity against Pseudomonas aeruginosa PAO1 at 4 ug/ml after 18 hrs by checkerboard assay; assay type: functional; in short: as §5
# Acinetobacter baumannii [22] = assay: Synergistic antibacterial activity against multidrug-resistant Acinetobacter baumannii 110193 after 18 hrs in presence of rifampicin by checkerboard assay; assay type: functional; conditions: Acinetobacter baumannii, 110193, 18 h; in short: as §4
smiles,measurement,setting,value
Cl.Cl.Cl.Cl.Cl.Cl.Cl.NCCCC[C@H](N)C(=O)N(CCCCCCCCCCCCO[C@@H]1[C@@H](O[C@H]2O[C@H](CO)[C@@H](O)[C@H](N)[C@H]2O)[C@H](N)C[C@H](N)[C@H]1O[C@H]1O[C@H](CN)[C@@H](O)C[C@H]1N)Cc1c2ccccc2c(Cl)c2ccccc12,MIC,Pseudomonas aeruginosa [1],32 µg/mL
same,MIC,Pseudomonas aeruginosa [2],16 µg/mL
same,MIC,Pseudomonas aeruginosa [3],0.5 µg/mL
same,fold change (FC),Pseudomonas aeruginosa [4],32
same,MIC,Escherichia coli,32 µg/mL
same,MIC,Acinetobacter baumannii [5],2 µg/mL
same,fractional inhibitory concentration index (FICI),Pseudomonas aeruginosa [6],0.039
same,fractional inhibitory concentration index (FICI),Pseudomonas aeruginosa [7],0.5
same,fractional inhibitory concentration index (FICI),Acinetobacter baumannii [8],0.625
same,MIC,Pseudomonas aeruginosa [9],4 µg/mL
same,fold change (FC),Pseudomonas aeruginosa [10],8
same,survival at 75 mg/kg,Pseudomonas aeruginosa [11],77%
same,MIC,Pseudomonas aeruginosa [12],8 µg/mL
same,MIC,Pseudomonas aeruginosa [13],1 µg/mL
same,Activity,Pseudomonas aeruginosa [14],Active
same,MIC,Pseudomonas aeruginosa [15],32 µg/mL
same,mortality,Pseudomonas aeruginosa [16],100%
same,Ratio,[17],6
same,fractional inhibitory concentration index (FICI),Pseudomonas aeruginosa [18],0.156
same,MIC,Pseudomonas aeruginosa [19],2 µg/mL
same,fractional inhibitory concentration index (FICI),Pseudomonas aeruginosa [20],0.563
same,fractional inhibitory concentration index (FICI),Pseudomonas aeruginosa [21],1.016
same,MIC,Acinetobacter baumannii [22],1 µg/mL
